Measurements: ChEMBL document CHEMBL1141655, “Structure-activity relationships of Bak derived peptides: affinity and specificity modulations by amino acid replacement” (Eur J Med Chem, 2008)

Biological target: Apoptosis regulator Bcl-2 (Homo sapiens, UniProt P10415)
Assay: Binding affinity to recombinant Bcl-2 expressed in Escherichia coli BL21 by fluorescence polarization assay
In short: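 GST-Bcl-2 lacking C-terminal 21 residues, glutathione-resin purified, dialysed into 20 mM phosphate pH 7.4, 1 mM EDTA, 50 mM NaCl. Competition FP: fluorescein N-terminal Bak BH3 probe 15 nM, protein 1 µM, peptide final 10^-9 to 10^-4 M with 0.05% pluronic acid; 30 min room temperature; ex 485/em 535 nm, mP. EC50 from sigmoidal dose-response, n = 2, triplicate.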

Chain of Apoptosis regulator Bcl-2 (P10415 whole entry): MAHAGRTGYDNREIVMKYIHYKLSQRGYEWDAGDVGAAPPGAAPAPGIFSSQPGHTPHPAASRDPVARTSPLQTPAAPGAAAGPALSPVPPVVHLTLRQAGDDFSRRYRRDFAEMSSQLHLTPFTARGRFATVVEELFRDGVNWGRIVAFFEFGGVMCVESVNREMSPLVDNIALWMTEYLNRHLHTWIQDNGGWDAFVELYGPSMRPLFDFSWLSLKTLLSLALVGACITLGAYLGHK

**Q.** Which EC50 does the source give for `CC[C@H](C)[C@H](NC(=O)[C@H](C)NC(=O)[C@H](CCSC)NC(=O)[C@H](CCC(N)=O)NC(=O)[C@H](CCCN=C(N)N)NC(=O)CNC(=O)[C@@H](NC(=O)[C@H](CCC(N)=O)NC(=O)CN)C(C)C)C(=O)N[C@H](C(=O)NCC(=O)N[C@@H](CC(=O)O)C(=O)N[C@@H](CC(=O)O)C(=O)N[C@H](C(=O)N[C@@H](CC(N)=O)C(=O)N[C@@H](CCCN=C(N)N)C(=O)O)[C@@H](C)CC)[C@@H](C)CC` here?
**A.** The EC50 was 29900 nM.

**Q.** Which EC50 does the source give for `CCCC[C@H](NC(=O)[C@H](CCC(N)=O)NC(=O)CN)C(=O)NCC(=O)N[C@@H](CCCN=C(N)N)C(=O)N[C@@H](CCC(N)=O)C(=O)N[C@@H](CC(C)C)C(=O)N[C@@H](C)C(=O)N[C@H](C(=O)N[C@H](C(=O)NCC(=O)N[C@@H](CC(=O)O)C(=O)N[C@@H](CC(=O)O)C(=O)N[C@H](C(=O)N[C@@H](CC(N)=O)C(=O)N[C@@H](CCCN=C(N)N)C(=O)O)[C@@H](C)CC)[C@@H](C)CC)[C@@H](C)CC` here?
**A.** Its EC50 is 757 nM.

Biological target: Bcl-2-like protein 1 (Homo sapiens, UniProt Q07817)
Assay: Binding affinity to recombinant Bcl-XL expressed in Escherichia coli BL21 by fluorescence polarization assay

Chain of Bcl-2-like protein 1 (Q07817 whole entry): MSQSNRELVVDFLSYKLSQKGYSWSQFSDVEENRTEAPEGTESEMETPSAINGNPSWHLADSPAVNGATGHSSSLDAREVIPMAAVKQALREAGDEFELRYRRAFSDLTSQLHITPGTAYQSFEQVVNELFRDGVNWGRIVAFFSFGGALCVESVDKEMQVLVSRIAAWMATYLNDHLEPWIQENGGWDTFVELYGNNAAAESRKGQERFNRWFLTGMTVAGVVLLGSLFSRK

**Q.** Which EC50 does the source give for `CC[C@H](C)[C@H](NC(=O)[C@H](C)NC(=O)[C@H](CCSC)NC(=O)[C@H](CCC(N)=O)NC(=O)[C@H](CCCN=C(N)N)NC(=O)CNC(=O)[C@@H](NC(=O)[C@H](CCC(N)=O)NC(=O)CN)C(C)C)C(=O)N[C@H](C(=O)NCC(=O)N[C@@H](CC(=O)O)C(=O)N[C@@H](CC(=O)O)C(=O)N[C@H](C(=O)N[C@@H](CC(N)=O)C(=O)N[C@@H](CCCN=C(N)N)C(=O)O)[C@@H](C)CC)[C@@H](C)CC` here?
**A.** Its EC50 is 1430 nM.

**Q.** Which EC50 does the source give for `CCCC[C@H](NC(=O)[C@H](CCC(N)=O)NC(=O)CN)C(=O)NCC(=O)N[C@@H](CCCN=C(N)N)C(=O)N[C@@H](CCC(N)=O)C(=O)N[C@@H](CC(C)C)C(=O)N[C@@H](C)C(=O)N[C@H](C(=O)N[C@H](C(=O)NCC(=O)N[C@@H](CC(=O)O)C(=O)N[C@@H](CC(=O)O)C(=O)N[C@H](C(=O)N[C@@H](CC(N)=O)C(=O)N[C@@H](CCCN=C(N)N)C(=O)O)[C@@H](C)CC)[C@@H](C)CC)[C@@H](C)CC` here?
**A.** The EC50 was 71 nM.

**Q.** With `CC[C@H](C)[C@H](NC(=O)[C@H](C)NC(=O)[C@H](CC(C)C)NC(=O)[C@H](CCC(N)=O)NC(=O)[C@H](CCCN=C(N)N)NC(=O)CNC(=O)[C@@H](NC(=O)[C@H](CCC(N)=O)NC(=O)CN)C(C)C)C(=O)N[C@H](C(=O)NCC(=O)N[C@@H](CC(=O)O)C(=O)N[C@@H](CC(=O)O)C(=O)N[C@@H](Cc1ccc2ccccc2c1)C(=O)N[C@@H](CC(N)=O)C(=O)N[C@@H](CCCN=C(N)N)C(=O)O)[C@@H](C)CC` as the compound, how does the EC50 read?
**A.** The EC50 was 125 nM.

**Q.** For `CC[C@H](C)[C@H](NC(=O)[C@H](C)NC(=O)[C@H](CC(C)C)NC(=O)[C@H](CCC(N)=O)NC(=O)[C@H](CCCNC(=N)N)NC(=O)CNC(=O)[C@H](C)NC(=O)[C@H](CCC(N)=O)NC(=O)CN)C(=O)N[C@H](C(=O)NCC(=O)N[C@@H](CC(=O)O)C(=O)N[C@@H](CC(=O)O)C(=O)N[C@H](C(=O)N[C@@H](CC(N)=O)C(=O)N[C@@H](CCCNC(=N)N)C(=O)O)[C@@H](C)CC)[C@@H](C)CC`, which EC50 is on record?
**A.** Its EC50 is 15000 nM.

**Q.** With `CC[C@H](C)[C@H](NC(=O)[C@H](C)NC(=O)[C@H](CC(C)C)NC(=O)[C@H](CCC(N)=O)NC(=O)[C@H](CCCNC(=N)N)NC(=O)CNC(=O)[C@@H](NC(=O)[C@H](CCC(N)=O)NC(=O)CN)C(C)C)C(=O)N[C@H](C(=O)NCC(=O)N[C@@H](CC(=O)O)C(=O)N[C@@H](CC(=O)O)C(=O)N[C@@H](CC1CCCCC1)C(=O)N[C@@H](CC(N)=O)C(=O)N[C@@H](CCCNC(=N)N)C(=O)O)[C@@H](C)CC` as the compound, how does the EC50 read?
**A.** The EC50 was 58 nM.

**Q.** Which EC50 does the source give for `CC[C@H](C)[C@H](NC(=O)[C@H](C)NC(=O)[C@H](CC(C)C)NC(=O)[C@H](CCC(N)=O)NC(=O)[C@H](CCCNC(=N)N)NC(=O)CNC(=O)[C@@H](NC(=O)[C@H](CCC(N)=O)NC(=O)CN)C(C)C)C(=O)N[C@@H](Cc1ccc([N+](=O)[O-])cc1)C(=O)NCC(=O)N[C@@H](CC(=O)O)C(=O)N[C@@H](CC(=O)O)C(=O)N[C@H](C(=O)N[C@@H](CC(N)=O)C(=O)N[C@@H](CCCNC(=N)N)C(=O)O)[C@@H](C)CC` here?
**A.** Its EC50 is 1470 nM.

**Q.** For `CC[C@H](C)[C@H](NC(=O)[C@H](C)NC(=O)[C@H](CC(C)C)NC(=O)[C@H](CCC(N)=O)NC(=O)[C@H](CCCNC(=N)N)NC(=O)CNC(=O)[C@@H](NC(=O)[C@H](CCC(N)=O)NC(=O)CN)C(C)C)C(=O)N[C@H](C(=O)NCC(=O)N[C@@H](CC(=O)O)C(=O)N[C@@H](CC(=O)O)C(=O)N[C@@H](Cc1cccc(Cl)c1)C(=O)N[C@@H](CC(N)=O)C(=O)N[C@@H](CCCNC(=N)N)C(=O)O)[C@@H](C)CC`, which EC50 is on record?
**A.** The EC50 was 56 nM.

**Q.** For `CC[C@H](C)[C@H](NC(=O)[C@H](C)NC(=O)[C@H](CC(C)C)NC(=O)[C@H](CCC(N)=O)NC(=O)[C@H](CCCNC(=N)N)NC(=O)CNC(=O)[C@@H](NC(=O)[C@H](CCC(N)=O)NC(=O)CN)C(C)C)C(=O)N[C@@H](C)C(=O)NCC(=O)N[C@@H](CC(=O)O)C(=O)N[C@@H](CC(=O)O)C(=O)N[C@H](C(=O)N[C@@H](CC(N)=O)C(=O)N[C@@H](CCCNC(=N)N)C(=O)O)[C@@H](C)CC`, which EC50 is on record?
**A.** Its EC50 is 17000 nM.

**Q.** Which EC50 does the source give for `CC[C@H](C)[C@H](NC(=O)[C@H](C)NC(=O)[C@H](C)NC(=O)[C@H](CCC(N)=O)NC(=O)[C@H](CCCN=C(N)N)NC(=O)CNC(=O)[C@@H](NC(=O)[C@H](CCC(N)=O)NC(=O)CN)C(C)C)C(=O)N[C@H](C(=O)NCC(=O)N[C@@H](CC(=O)O)C(=O)N[C@@H](CC(=O)O)C(=O)N[C@H](C(=O)N[C@@H](CC(N)=O)C(=O)N[C@@H](CCCN=C(N)N)C(=O)O)[C@@H](C)CC)[C@@H](C)CC` here?
**A.** Its EC50 is 270000 nM.

**Q.** Which EC50 does the source give for `CC[C@H](C)[C@H](NC(=O)[C@H](C)NC(=O)[C@H](CCc1ccccc1)NC(=O)[C@H](CCC(N)=O)NC(=O)[C@H](CCCNC(=N)N)NC(=O)CNC(=O)[C@@H](NC(=O)[C@H](CCC(N)=O)NC(=O)CN)C(C)C)C(=O)N[C@H](C(=O)NCC(=O)N[C@@H](CC(=O)O)C(=O)N[C@@H](CC(=O)O)C(=O)N[C@H](C(=O)N[C@@H](CC(N)=O)C(=O)N[C@@H](CCCNC(=N)N)C(=O)O)[C@@H](C)CC)[C@@H](C)CC` here?
**A.** Its EC50 is 225 nM.

**Q.** Which EC50 does the source give for `CC[C@H](C)[C@H](NC(=O)[C@H](C)NC(=O)[C@H](CC(C)C)NC(=O)[C@H](CCC(N)=O)NC(=O)[C@H](CCCN=C(N)N)NC(=O)CNC(=O)[C@@H](NC(=O)[C@H](CCC(N)=O)NC(=O)CN)C(C)C)C(=O)N[C@@H](Cc1cccc(Cl)c1)C(=O)NCC(=O)N[C@@H](CC(=O)O)C(=O)N[C@@H](CC(=O)O)C(=O)N[C@H](C(=O)N[C@@H](CC(N)=O)C(=O)N[C@@H](CCCN=C(N)N)C(=O)O)[C@@H](C)CC` here?
**A.** The EC50 was 200 nM.

**Q.** With `CC[C@H](C)[C@H](NC(=O)[C@H](C)NC(=O)[C@H](CC(C)C)NC(=O)[C@H](CCC(N)=O)NC(=O)[C@H](CCCNC(=N)N)NC(=O)CNC(=O)[C@@H](NC(=O)[C@H](CCC(N)=O)NC(=O)CN)C(C)C)C(=O)N[C@H](C(=O)NCC(=O)N[C@@H](CC(=O)O)C(=O)N[C@@H](CC(=O)O)C(=O)N[C@@H](Cc1ccc(-c2ccccc2)cc1)C(=O)N[C@@H](CC(N)=O)C(=O)N[C@@H](CCCNC(=N)N)C(=O)O)[C@@H](C)CC` as the compound, how does the EC50 read?
**A.** The EC50 was 267 nM.

System: not listed separately
Assay: Selectivity ratio of EC50 for recombinant Bcl-2 to EC50 for recombinant Bcl-XL

**Q.** For `CCCC[C@H](NC(=O)[C@H](CCC(N)=O)NC(=O)CN)C(=O)NCC(=O)N[C@@H](CCCNC(=N)N)C(=O)N[C@@H](CCC(N)=O)C(=O)N[C@@H](CC(C)C)C(=O)N[C@@H](C)C(=O)N[C@H](C(=O)N[C@H](C(=O)NCC(=O)N[C@@H](CC(=O)O)C(=O)N[C@@H](CC(=O)O)C(=O)N[C@H](C(=O)N[C@@H](CC(N)=O)C(=O)N[C@@H](CCCNC(=N)N)C(=O)O)[C@@H](C)CC)[C@@H](C)CC)[C@@H](C)CC`, which Ratio EC50 is on record?
**A.** The Ratio EC50 was 11.

**Q.** For `CC[C@H](C)[C@H](NC(=O)[C@H](C)NC(=O)[C@H](CCSC)NC(=O)[C@H](CCC(N)=O)NC(=O)[C@H](CCCNC(=N)N)NC(=O)CNC(=O)[C@@H](NC(=O)[C@H](CCC(N)=O)NC(=O)CN)C(C)C)C(=O)N[C@H](C(=O)NCC(=O)N[C@@H](CC(=O)O)C(=O)N[C@@H](CC(=O)O)C(=O)N[C@H](C(=O)N[C@@H](CC(N)=O)C(=O)N[C@@H](CCCNC(=N)N)C(=O)O)[C@@H](C)CC)[C@@H](C)CC`, which Ratio EC50 is on record?
**A.** The Ratio EC50 was 21.

**Q.** With `CC[C@H](C)[C@H](NC(=O)[C@H](C)NC(=O)[C@H](CC(C)C)NC(=O)[C@H](CCC(N)=O)NC(=O)[C@H](CCCNC(=N)N)NC(=O)CNC(=O)[C@@H](NC(=O)[C@H](CCC(N)=O)NC(=O)CN)C(C)C)C(=O)N[C@@H](Cc1ccc(-c2ccccc2)cc1)C(=O)NCC(=O)N[C@@H](CC(=O)O)C(=O)N[C@@H](CC(=O)O)C(=O)N[C@H](C(=O)N[C@@H](CC(N)=O)C(=O)N[C@@H](CCCNC(=N)N)C(=O)O)[C@@H](C)CC` as the compound, how does the Ratio EC50 read?
**A.** The Ratio EC50 was 17.
